Measured values as given in publication PMC6301076 (Bioorganic & medicinal chemistry letters, 2018).
“And” between values parts separate entries of the source, which are not always exact repeats. Equal values may be shown once. Read-outs that look alike come from different tables or passages of the source. Marks after values point to notes of the source that are not given here.

Columns and labels:
[1] = test system: cultured adult S. mansoni; conditions: cited from earlier work
S. mansoni [2] = conditions: cited from earlier work; for single oral dose ED50: S. mansoni mouse model
[3] = Plasma exposure after oral administration to mice; assay type: in vivo; conditions: 100 mg/kg, plasma concentration versus time profile
schistosomula (NTS) = conditions: 10 μM concentration; cited from earlier work
[4] = after 100 mg/kg oral dose of Ro 13-3978 to mice; cited from earlier work
[5] = Aqueous solubility by nephelometry; assay type: physicochemical; conditions: concentration range; for Sol2.0: 0.01 M HCl (approx. pH 2.0); for Sol6.5: pH 6.5 phosphate buffer
S. mansoni [6] = assay: In vivo antischistosomal activity in S. mansoni-infected mice; conditions: 1 × 100 mg/kg po
[7] = In vitro intrinsic clearance in mouse liver microsomes; assay type: in vitro ADME; conditions: absence of co-factor
How it was run: (§1)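 Test compound incubated with human or mouse liver microsomes. Control incubations without NADPH detect cofactor-independent degradation, such as by non-specific microsomal esterases. Read-out is intrinsic clearance, also expressed as in vitro half-life.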

[8] = In vitro intrinsic clearance in human liver microsomes; assay type: in vitro ADME; conditions: absence of co-factor
How it was run: as §1

Row | Structure (SMILES) | Sol2.0 [5] | Sol6.5 [5] | also measured
1 | CC1(C)NC(=O)N(c2ccc(F)c(C(F)(F)F)c2)C1=O [Ro 13-3978, reference compound] | – | – | effect on cultured adult S. mansoni [1]: little effect; single oral dose ED50 (S. mansoni [2]): 15 mg/kg
2 | CC(C)(NC(=O)Nc1ccccc1)C(=O)O [compound 3] | – | 50 to 100 µg/mL | –
3 | CC(C)(C(=O)O)N1CCCN(c2ccc(F)c(C(F)(F)F)c2)C1=O [compound 4] | >100/>100 μg/mL | >100/>100 μg/mL | –
4 | O=C(Nc1ccc(F)c(C(F)(F)F)c1)NC1(C(=O)O)CCC1 [compound 9] | 50 to 100 µg/mL | – | –
5 | CC(C)(C(=O)O)n1c(=O)[nH]c2cc(C(F)(F)F)c(F)cc21 [compound 10] | 50 to 100 µg/mL | – | –
6 | CC(C)(C(=O)O)N1Cc2cc(F)c(C(F)(F)F)cc2NC1=O [compound 11] | 50 to 100 µg/mL | – | –
7 | O=C(C1CCCCC1)N1CC(=O)N2CCc3ccccc3C2C1 (stereo not drawn) [praziquantel, reference compound] | – | – | single oral dose ED50 (S. mansoni [2]): 172 mg/kg

Second part, led by results:

Row | Sol2.0 [5] | Sol6.5 [5] | Structure (SMILES) | also measured
8 | 25 to 50 µg/mL | – | CC(C)(NC(=O)Nc1ccc(F)c(C(F)(F)F)c1)C(=O)O [compound 2] | activity against cultured adult S. mansoni ([1]; 10 μM concentration): no activity; oral absorption [3]: rapid and extensive absorption; activity against schistosomula (NTS) (schistosomula (NTS)): no activity; exposure relative to that of Ro 13-3978, based on AUC0-24h [4]: < 1%; S. mansoni WBR (S. mansoni [2]; 1 × 100 mg/kg po, S. mansoni-infected mice, ref 4 (Wang et al.), 100 mg/kg): 67% and 67^d %
9 | 25-50/25-50 μg/mL | 25-50/25-50 μg/mL | CC(C)(CC(=O)Nc1ccc(F)c(C(F)(F)F)c1)C(=O)O [compound 5] | –
10 | 50 to 100 µg/mL | 25 to 50 µg/mL | CC(C)(NC(=O)Cc1ccc(F)c(C(F)(F)F)c1)C(=O)O [compound 6] | –
11 | >100/>100 μg/mL | >100/>100 μg/mL | O=C(O)CNC(=O)Nc1ccc(F)c(C(F)(F)F)c1 [compound 7] | –
12 | >100/>100 μg/mL | >100/>100 μg/mL | O=C(Nc1ccc(F)c(C(F)(F)F)c1)NC1(C(=O)O)CC1 [compound 8] | –
13 | 50-100/50-100 μg/mL | 50-100/50-100 μg/mL | CC(C)(NC(=O)Nc1ccc(F)c(C(F)(F)F)c1)C(N)=O [compound 12] | –
14 | 3.1-6.3/3.1-6.3 μg/mL | 3.1-6.3/3.1-6.3 μg/mL | CCOC(=O)C(C)(C)NC(=O)Nc1ccc(F)c(C(F)(F)F)c1 [compound 13] | S. mansoni WBR (S. mansoni [6]): 70^f %; stability in control microsomal incubations [7]: underwent non-NADPH mediated degradation; stability in control microsomal incubations [8]: underwent non-NADPH mediated degradation
